Screens (PubChem BioAssay)
Compounds with a hit are over-represented: about 1.5% of the library has one in this group of screens.
RanGTP-Imp inh – disruptors of Ran-importin-beta complex formation – biochemical, FRET, CFP-Ran, YFP-importin-beta, homogeneous, primary screen. 300,000 compounds, 1.1% hits. cell-free CFP-Ran/YFP-importin-beta FRET ratio. inhibition, % (concentration not given with the values). AID 2216;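 active means more than half of the replicate wells show a fall in the fluorescence ratio signal beyond about 16%, limit read from the data, passing the limit was not always enough; inconclusive means exactly half of the replicate wells pass the set limit; inactive means fewer than half of replicates pass the limit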;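 further: 0% = DMSO wells and 100% = Ran loaded with GDP instead of GTP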
Runt-SMMHC FRET – Runt domain-CBFb-SMMHC interaction inhibition | Cerulean-Runt/Venus-CBFb-SMMHC FRET ratio 530/480, 1 h | inhibition, % at 20 µM | 220,000 compounds, 0.74% hits;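 active means mean inhibition across duplicate retests at 20 µM reaching about 50%, limit read from the data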;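 further: 0% = DMSO wells and 100% = wells with excess untagged CBFb-SMMHC; inhibitors lower the FRET ratio by blocking Runt binding to CBFb-SMMHC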
Runt-CBFb FRET – Runt domain-CBFb interaction inhibition; Cerulean-Runt/Venus-CBFb FRET ratio 530/480, 1 h; AID 1496; inhibition, % at 20 µM; 220,000 compounds, 0.46% hits;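 active means inhibition over about 50% at 20 µM in the single-dose screen, limit read from the data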;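 further: 0% = DMSO wells and 100% = excess unlabeled CBFb competitor control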
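Measured by: fluorescence energy transfer, 422 nm excitation, 530/480 nm emission; Assay system: Cerulean-Runt domain; Medium: Tris pH 7.5 buffer with BSA; Measure: loss of energy transfer signal; Controls: 5 µM unlabeled CBFb as full-inhibition high control; Incubation: protein complex preformed 1 h, compound exposure 1 h, room temperature, dark.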
Hck-Nef inh – inhibitors of human Hck kinase activated by Nef; inhibition, % at 20 µM; Recombinant Hck-YEEI plus Nef, Z-Lyte FRET kinase assay; P08631; AID 463187; 220,000 compounds, 0.68% hits;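 active means Hck-Nef kinase inhibition above about 50%, limit read from the data; inactive means inhibition below that limit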;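 further: 0% = DMSO with Hck plus Nef and 100% = Hck alone without Nef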
Target sequence (P08631 whole entry, looked up): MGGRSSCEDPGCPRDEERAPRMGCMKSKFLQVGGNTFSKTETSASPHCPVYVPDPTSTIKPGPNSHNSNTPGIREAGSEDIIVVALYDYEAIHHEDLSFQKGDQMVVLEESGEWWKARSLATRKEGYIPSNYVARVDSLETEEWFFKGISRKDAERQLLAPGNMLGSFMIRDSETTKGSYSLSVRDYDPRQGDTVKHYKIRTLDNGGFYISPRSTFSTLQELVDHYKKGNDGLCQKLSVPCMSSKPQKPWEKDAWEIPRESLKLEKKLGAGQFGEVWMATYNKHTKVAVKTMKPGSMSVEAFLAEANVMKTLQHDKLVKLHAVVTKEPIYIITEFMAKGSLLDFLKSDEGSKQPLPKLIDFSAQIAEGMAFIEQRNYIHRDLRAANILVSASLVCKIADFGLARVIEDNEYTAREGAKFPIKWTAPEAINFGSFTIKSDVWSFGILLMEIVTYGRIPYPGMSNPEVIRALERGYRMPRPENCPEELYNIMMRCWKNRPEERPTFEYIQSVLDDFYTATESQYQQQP
CaV13 ICDI inh – Primary screen for inhibitors of IQ motif and Ca2+-dependent inactivation inhibitor domain binding in CACNA1D, Förster resonance energy transfer in living cells, …; HEK cells, CFP/YFP FRET ICDI-IQ, plate reader, 10 min; percent FRET-ratio fall versus neutral wells; inhibition, % at 12.3 µM; 340,000 compounds, 0.098% hits;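 active means mean replicate inhibition of at least 30% and at least 1% of replicates passing that level; inconclusive means only one of the two criteria is met; inactive means neither criterion is met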;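 further: 0% = median of the neutral control wells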
Active calls of the source: *.

What do the screens show for `CC1=C(C#N)C(=O)OC(C)(C)C1`?
RanGTP-Imp inh: 72*; Runt-SMMHC FRET: 78*; Runt-CBFb FRET: 32; Hck-Nef inh: 0; CaV13 ICDI inh: -3

How did CC(C)=NNc1ncnc2nc[nH]c12 do in these assays?
CaV13 ICDI inh: -16

How did CNC(=O)NC(=O)CSc1nnc(-c2ccco2)n1-c1ccccc1 do in these assays?
RanGTP-Imp inh: 2; CaV13 ICDI inh: -3

How did CC(=O)c1cc(NC(=O)c2ccccc2)c(=O)oc1C do in these assays?
RanGTP-Imp inh: -18; Runt-SMMHC FRET: 142; Runt-CBFb FRET: 7; Hck-Nef inh: 1; CaV13 ICDI inh: -5

Results for CN1/C(=C\C(=O)c2cccs2)C(C)(C)c2ccccc21 ?
RanGTP-Imp inh: 18*; Runt-SMMHC FRET: 86*; Runt-CBFb FRET: 48; Hck-Nef inh: 10; CaV13 ICDI inh: -5

What do the screens show for `Cc1ccc(-c2nc3cccnc3s2)cc1NS(=O)(=O)c1cccs1`?
RanGTP-Imp inh: 0; Runt-SMMHC FRET: -3; Runt-CBFb FRET: 1; Hck-Nef inh: 1; CaV13 ICDI inh: -3

How did O=C(Cn1cnc([N+](=O)[O-])c1)c1ccc(Cl)cc1 do in these assays?
RanGTP-Imp inh: -1; CaV13 ICDI inh: -12

What do the screens show for `COC(=O)c1cc(C)nc(N)c1C#N`?
RanGTP-Imp inh: 2; Runt-SMMHC FRET: 10; Runt-CBFb FRET: 9; Hck-Nef inh: -14

What do the screens show for `COc1ccccc1NS(=O)(=O)c1cccc(C(=O)N/N=C/c2ccc(N3CCOCC3)cc2)c1`?
RanGTP-Imp inh: 5; Runt-SMMHC FRET: -18; Runt-CBFb FRET: -13; Hck-Nef inh: 10; CaV13 ICDI inh: -4

Results for CCOC(=O)c1c2ccc(OCC(=O)NN)cc2n2ccccc12 ?
RanGTP-Imp inh: 66*; Runt-SMMHC FRET: 86*; Runt-CBFb FRET: 21; Hck-Nef inh: -3; CaV13 ICDI inh: active

Results for C#CCOCCOCCOCCNc1nc(N2CCN(C(=O)[C@H](Cc3ccc(O)cc3)n3cc([C@@H](N)CC(C)C)nn3)CC2)nc(N2CCN(C(=O)[C@H](Cc3ccc(O)cc3)n3cc([C@@H](N)CC(C)C)nn3)CC2)n1 ?
RanGTP-Imp inh: 9; Runt-SMMHC FRET: -3; Runt-CBFb FRET: 2; Hck-Nef inh: -2

What do the screens show for `CN1CCN(c2nc3ccccn3c(=O)c2C=O)CC1`?
RanGTP-Imp inh: 100*

Results for CCCCNC(=O)C[C@@H]1C[C@@]2(C(=O)OCC)CCCC=C2N(Cc2ccc(Cl)cc2Cl)C1=O ?
CaV13 ICDI inh: -6

What do the screens show for `COc1c(OC)c2[nH]c(=O)cc3c4ccccc4n(c1=O)c23`?
RanGTP-Imp inh: 157*

Results for CC(=O)c1ccc(Nc2c3c(c(C#N)c4nc5ccccc5n24)CCC3)cc1 ?
RanGTP-Imp inh: 31*; Runt-SMMHC FRET: 68*; Runt-CBFb FRET: 39; Hck-Nef inh: 4

What do the screens show for `c1ccc(CSc2nnc(Cc3ccccc3)o2)cc1`?
RanGTP-Imp inh: 0; Runt-SMMHC FRET: -2; Runt-CBFb FRET: 1; Hck-Nef inh: 21; CaV13 ICDI inh: -6

How did CN(C)CCCNc1c2ccccc2nc2ccccc12 do in these assays?
RanGTP-Imp inh: 108*; CaV13 ICDI inh: -1

Results for Oc1ccccc1C(Nc1nccs1)c1ccc2cccnc2c1O (stereo unspecified) ?
RanGTP-Imp inh: 3; Runt-SMMHC FRET: -4; Runt-CBFb FRET: 1; Hck-Nef inh: -3; CaV13 ICDI inh: -6

How did CC(C)CCN1CCN(Cc2cccs2)CC1CCO (stereo unspecified) do in these assays?
RanGTP-Imp inh: -1; Runt-SMMHC FRET: 0; Runt-CBFb FRET: 2; Hck-Nef inh: -8; CaV13 ICDI inh: -5

What do the screens show for `O=c1[nH]c2ccccc2nc1-c1cccs1`?
RanGTP-Imp inh: 9; Runt-SMMHC FRET: 169*; Runt-CBFb FRET: 91*; Hck-Nef inh: 13; CaV13 ICDI inh: -5
